According to ChEMBL document CHEMBL5705905, “Pharmacological targeting of kinases MST1 and MST2 augments tissue repair and regeneration” (Sci Transl Med, 2016):
pIC50: −log10 of the molar value. Calls of active or inactive are those of the source. The calls are words filed in the database; no cut-off is given here.

Key:
[1] = biological target: Serine/threonine-protein kinase B-raf (Homo sapiens) (UniProt P15056); experiment: Inhibition of BRAF (unknown origin) assessed as remaining activity at 1 uM by Kinome scan method relative to control
Chain of Serine/threonine-protein kinase B-raf (Homo sapiens) (P15056 whole entry): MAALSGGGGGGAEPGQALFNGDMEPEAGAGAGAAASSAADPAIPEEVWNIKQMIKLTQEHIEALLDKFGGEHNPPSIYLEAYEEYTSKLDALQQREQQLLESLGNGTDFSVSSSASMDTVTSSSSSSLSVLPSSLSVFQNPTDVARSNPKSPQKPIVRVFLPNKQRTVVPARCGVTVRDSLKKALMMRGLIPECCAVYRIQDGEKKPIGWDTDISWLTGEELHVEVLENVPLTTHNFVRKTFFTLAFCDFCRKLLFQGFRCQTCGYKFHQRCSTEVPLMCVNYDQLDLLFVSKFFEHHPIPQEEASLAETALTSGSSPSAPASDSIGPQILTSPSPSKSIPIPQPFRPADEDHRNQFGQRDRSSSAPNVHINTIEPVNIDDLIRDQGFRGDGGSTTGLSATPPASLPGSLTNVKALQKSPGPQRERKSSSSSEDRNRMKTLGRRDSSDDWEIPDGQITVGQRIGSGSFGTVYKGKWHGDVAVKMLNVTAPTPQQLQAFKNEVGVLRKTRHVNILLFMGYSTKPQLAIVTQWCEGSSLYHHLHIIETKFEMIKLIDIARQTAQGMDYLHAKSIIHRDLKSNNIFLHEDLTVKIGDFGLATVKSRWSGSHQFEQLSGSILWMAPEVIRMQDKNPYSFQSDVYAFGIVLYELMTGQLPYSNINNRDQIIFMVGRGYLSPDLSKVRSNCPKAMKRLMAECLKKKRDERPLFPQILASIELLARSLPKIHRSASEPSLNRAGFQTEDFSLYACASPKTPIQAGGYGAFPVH
Outline: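 Active-site-dependent competition-binding (KINOMEscan) panel of 468 kinases, test compound at 1 μM (from a 10 mM DMSO stock). Read-out is ctrl% = (test signal − positive control signal)/(negative control signal − positive control signal) × 100. DMSO is the negative control (100%) and a control compound is the positive control (0%). Lower ctrl% means tighter binding.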

[2] = biological target: Cyclin-dependent kinase-like 3 (Homo sapiens) (UniProt Q8IVW4); experiment: Inhibition of CDKL3 (unknown origin) assessed as remaining activity at 1 uM by Kinome scan method relative to control
Chain of Cyclin-dependent kinase-like 3 (Homo sapiens) (Q8IVW4 whole entry, looked up): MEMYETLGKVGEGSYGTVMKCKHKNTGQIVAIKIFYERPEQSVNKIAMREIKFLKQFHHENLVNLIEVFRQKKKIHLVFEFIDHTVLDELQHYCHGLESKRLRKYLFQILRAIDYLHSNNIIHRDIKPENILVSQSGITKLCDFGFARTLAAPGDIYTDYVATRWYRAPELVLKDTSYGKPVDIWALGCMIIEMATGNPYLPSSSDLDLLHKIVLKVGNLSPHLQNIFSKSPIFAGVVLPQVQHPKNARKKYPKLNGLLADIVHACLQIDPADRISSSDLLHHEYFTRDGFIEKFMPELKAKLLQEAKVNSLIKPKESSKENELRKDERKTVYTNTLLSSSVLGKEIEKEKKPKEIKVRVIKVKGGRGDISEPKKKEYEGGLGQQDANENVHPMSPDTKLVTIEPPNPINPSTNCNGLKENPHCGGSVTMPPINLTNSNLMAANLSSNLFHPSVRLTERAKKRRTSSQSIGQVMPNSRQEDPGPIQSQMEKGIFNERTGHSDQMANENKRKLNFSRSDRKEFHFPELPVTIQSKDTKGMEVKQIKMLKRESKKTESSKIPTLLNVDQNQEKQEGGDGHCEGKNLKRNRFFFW
Outline: (§1)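 Active-site-dependent competition-binding profiling (KINOMEscan) at 1 μM against a 468-kinase panel; compound supplied from a 10 mM DMSO stock. Read-out is ctrl% = (test signal − positive control signal)/(negative control signal − positive control signal) × 100. DMSO is the negative control (100%) and a control compound the positive control (0%). Lower ctrl% means tighter binding.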

[3] = biological target: Death-associated protein kinase 2 (Homo sapiens) (UniProt Q9UIK4); experiment: Inhibition of DAPK2 (unknown origin) assessed as remaining activity at 1 uM by Kinome scan method relative to control; outline: as §1
Chain of Death-associated protein kinase 2 (Homo sapiens) (Q9UIK4 whole entry, looked up): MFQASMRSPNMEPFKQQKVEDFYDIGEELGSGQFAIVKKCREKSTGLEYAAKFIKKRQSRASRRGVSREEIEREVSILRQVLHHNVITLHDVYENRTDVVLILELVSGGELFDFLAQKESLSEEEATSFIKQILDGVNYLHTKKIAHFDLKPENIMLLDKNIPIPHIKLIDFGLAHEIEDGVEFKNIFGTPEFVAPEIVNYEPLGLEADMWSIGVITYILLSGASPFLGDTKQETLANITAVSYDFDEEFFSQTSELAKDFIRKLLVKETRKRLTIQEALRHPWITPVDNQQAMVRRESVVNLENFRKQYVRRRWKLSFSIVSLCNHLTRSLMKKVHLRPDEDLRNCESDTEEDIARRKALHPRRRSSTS

[4] = biological target: Ephrin type-B receptor 3 (Homo sapiens) (UniProt P54753); experiment: Inhibition of EPHB3 (unknown origin) assessed as remaining activity at 1 uM by Kinome scan method relative to control
[5] = biological target: Ephrin type-B receptor 4 (Homo sapiens) (UniProt P54760); experiment: Inhibition of EPHB4 (unknown origin) assessed as remaining activity at 1 uM by Kinome scan method relative to control
Chain of Ephrin type-B receptor 4 (Homo sapiens) (P54760 whole entry): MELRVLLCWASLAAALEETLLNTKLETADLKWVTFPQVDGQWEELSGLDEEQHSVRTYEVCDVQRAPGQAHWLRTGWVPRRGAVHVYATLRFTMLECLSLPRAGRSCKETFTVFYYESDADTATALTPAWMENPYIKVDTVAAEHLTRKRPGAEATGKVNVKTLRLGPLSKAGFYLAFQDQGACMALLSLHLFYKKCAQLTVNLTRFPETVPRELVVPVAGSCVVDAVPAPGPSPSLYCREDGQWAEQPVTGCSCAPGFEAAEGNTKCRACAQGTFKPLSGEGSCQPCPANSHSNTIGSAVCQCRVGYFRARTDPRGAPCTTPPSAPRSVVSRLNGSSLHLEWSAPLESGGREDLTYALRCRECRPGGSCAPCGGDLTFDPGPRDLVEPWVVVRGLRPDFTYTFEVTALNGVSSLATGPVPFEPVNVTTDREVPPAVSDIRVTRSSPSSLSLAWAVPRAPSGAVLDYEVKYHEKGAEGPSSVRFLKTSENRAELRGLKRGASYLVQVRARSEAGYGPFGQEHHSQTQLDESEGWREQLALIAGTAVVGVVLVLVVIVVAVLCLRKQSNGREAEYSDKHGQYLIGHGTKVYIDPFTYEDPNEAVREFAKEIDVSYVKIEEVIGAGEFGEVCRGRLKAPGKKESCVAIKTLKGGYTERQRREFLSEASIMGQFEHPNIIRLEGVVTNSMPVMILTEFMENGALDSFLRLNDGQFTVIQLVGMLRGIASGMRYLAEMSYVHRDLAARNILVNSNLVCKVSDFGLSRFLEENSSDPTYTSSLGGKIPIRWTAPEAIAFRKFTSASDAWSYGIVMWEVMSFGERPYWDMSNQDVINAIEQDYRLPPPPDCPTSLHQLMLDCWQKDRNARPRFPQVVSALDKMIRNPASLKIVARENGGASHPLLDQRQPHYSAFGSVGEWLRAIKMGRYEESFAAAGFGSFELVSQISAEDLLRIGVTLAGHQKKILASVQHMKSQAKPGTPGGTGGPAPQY

[6] = biological target: Mitogen-activated protein kinase 6 (Homo sapiens) (UniProt Q16659); experiment: Inhibition of ERK3 (unknown origin) assessed as remaining activity at 1 uM by Kinome scan method relative to control
[7] = biological target: Mitogen-activated protein kinase 7 (Homo sapiens) (UniProt Q13164); experiment: Inhibition of ERK5 (unknown origin) assessed as remaining activity at 1 uM by Kinome scan method relative to control
[8] = biological target: Mast/stem cell growth factor receptor Kit (Homo sapiens) (UniProt P10721); experiment: Inhibition of KIT (unknown origin) assessed as remaining activity at 1 uM by Kinome scan method relative to control
[9] = tested on: Mast/stem cell growth factor receptor Kit (Homo sapiens), P10721 [V559D,V654A]; experiment: Inhibition of KIT V559D/V654A mutant (unknown origin) assessed as remaining activity at 1 uM by Kinome scan method relative to control
[10] = biological target: LIM domain kinase 2 (Homo sapiens) (UniProt P53671); experiment: Inhibition of LIMK2 (unknown origin) assessed as remaining activity at 1 uM by Kinome scan method relative to control
[11] = biological target: Mitogen-activated protein kinase kinase kinase 11 (Homo sapiens) (UniProt Q16584); experiment: Inhibition of MLK3 (unknown origin) assessed as remaining activity at 1 uM by Kinome scan method relative to control
[12] = tested on: Phosphatidylinositol 4,5-bisphosphate 3-kinase catalytic subunit alpha isoform (Homo sapiens), P42336 [M1043I]; experiment: Inhibition of PIK3CA M1043I mutant (unknown origin) assessed as remaining activity at 1 uM by Kinome scan method relative to control
[13] = biological target: Phosphatidylinositol 4-phosphate 5-kinase type-1 gamma (Homo sapiens, UniProt O60331); experiment: Inhibition of PIP5K1C (unknown origin) assessed as remaining activity at 1 uM by Kinome scan method relative to control
Chain of Phosphatidylinositol 4-phosphate 5-kinase type-1 gamma (O60331 whole entry): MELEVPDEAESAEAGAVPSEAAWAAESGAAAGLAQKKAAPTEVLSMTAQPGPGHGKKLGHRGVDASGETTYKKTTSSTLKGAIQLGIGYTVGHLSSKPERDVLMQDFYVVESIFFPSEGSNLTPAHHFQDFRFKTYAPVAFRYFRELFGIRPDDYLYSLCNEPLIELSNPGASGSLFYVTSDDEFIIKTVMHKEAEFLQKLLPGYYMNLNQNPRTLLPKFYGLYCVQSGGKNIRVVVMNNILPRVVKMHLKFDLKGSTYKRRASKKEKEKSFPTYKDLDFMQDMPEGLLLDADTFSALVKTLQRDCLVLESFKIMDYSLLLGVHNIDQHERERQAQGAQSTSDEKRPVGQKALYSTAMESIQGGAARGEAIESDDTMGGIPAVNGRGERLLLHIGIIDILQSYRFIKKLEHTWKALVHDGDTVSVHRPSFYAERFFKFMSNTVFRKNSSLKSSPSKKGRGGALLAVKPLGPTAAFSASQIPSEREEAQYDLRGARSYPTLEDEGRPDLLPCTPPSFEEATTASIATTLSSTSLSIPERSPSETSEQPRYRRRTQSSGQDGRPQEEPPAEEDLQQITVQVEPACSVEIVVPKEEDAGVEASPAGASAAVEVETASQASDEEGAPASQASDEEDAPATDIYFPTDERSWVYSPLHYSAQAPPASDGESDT

[14] = biological target: Serine/threonine-protein kinase PLK2 (Homo sapiens) (UniProt Q9NYY3); experiment: Inhibition of PLK2 (unknown origin) assessed as remaining activity at 1 uM by Kinome scan method relative to control
[15] = biological target: Tyrosine-protein kinase receptor TYRO3 (Homo sapiens) (UniProt Q06418); experiment: Inhibition of TYRO3 (unknown origin) assessed as remaining activity at 1 uM by Kinome scan method relative to control
[16] = biological target: Vascular endothelial growth factor receptor 2 (Homo sapiens) (UniProt P35968); experiment: Inhibition of VEGFR2 (unknown origin) assessed as remaining activity at 1 uM by Kinome scan method relative to control
Chain of Vascular endothelial growth factor receptor 2 (Homo sapiens) (P35968 whole entry): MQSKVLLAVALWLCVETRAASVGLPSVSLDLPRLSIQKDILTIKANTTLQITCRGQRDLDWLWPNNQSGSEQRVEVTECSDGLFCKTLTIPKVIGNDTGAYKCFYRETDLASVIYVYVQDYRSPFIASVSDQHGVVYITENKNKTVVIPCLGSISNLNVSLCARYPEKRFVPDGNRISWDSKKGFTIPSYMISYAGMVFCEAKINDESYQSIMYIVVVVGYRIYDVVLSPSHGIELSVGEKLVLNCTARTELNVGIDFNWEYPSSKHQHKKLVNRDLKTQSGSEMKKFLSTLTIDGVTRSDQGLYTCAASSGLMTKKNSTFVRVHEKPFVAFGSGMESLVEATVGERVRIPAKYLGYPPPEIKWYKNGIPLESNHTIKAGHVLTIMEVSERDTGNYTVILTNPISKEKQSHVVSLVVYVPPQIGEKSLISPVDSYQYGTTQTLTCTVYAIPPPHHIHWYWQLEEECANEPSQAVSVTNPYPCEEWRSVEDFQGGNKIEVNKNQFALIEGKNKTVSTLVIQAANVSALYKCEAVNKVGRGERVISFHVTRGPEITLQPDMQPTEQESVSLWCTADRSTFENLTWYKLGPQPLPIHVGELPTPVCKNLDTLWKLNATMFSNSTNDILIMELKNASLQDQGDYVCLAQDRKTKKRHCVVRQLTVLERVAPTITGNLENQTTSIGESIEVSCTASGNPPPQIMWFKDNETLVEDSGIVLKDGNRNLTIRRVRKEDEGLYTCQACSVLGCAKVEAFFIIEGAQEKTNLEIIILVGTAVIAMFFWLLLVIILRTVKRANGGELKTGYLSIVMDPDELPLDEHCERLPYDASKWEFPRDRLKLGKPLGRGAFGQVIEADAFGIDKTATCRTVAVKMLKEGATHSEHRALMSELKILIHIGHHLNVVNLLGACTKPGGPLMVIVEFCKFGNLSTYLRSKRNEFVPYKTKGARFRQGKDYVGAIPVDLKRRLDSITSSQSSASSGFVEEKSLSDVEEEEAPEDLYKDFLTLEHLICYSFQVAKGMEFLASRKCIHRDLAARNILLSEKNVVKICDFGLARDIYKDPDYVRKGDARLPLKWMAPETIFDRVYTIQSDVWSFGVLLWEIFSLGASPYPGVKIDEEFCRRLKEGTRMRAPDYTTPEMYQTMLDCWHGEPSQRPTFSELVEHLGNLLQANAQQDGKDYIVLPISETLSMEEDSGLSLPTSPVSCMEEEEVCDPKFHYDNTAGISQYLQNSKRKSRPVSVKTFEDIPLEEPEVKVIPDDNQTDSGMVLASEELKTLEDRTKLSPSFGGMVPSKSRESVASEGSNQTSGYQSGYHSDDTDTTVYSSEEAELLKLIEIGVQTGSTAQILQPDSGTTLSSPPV

[17] = biological target: Phosphatidylinositol 3-kinase catalytic subunit type 3 (Homo sapiens) (UniProt Q8NEB9); experiment: Inhibition of VPS34 (unknown origin) assessed as remaining activity at 1 uM by Kinome scan method relative to control
Aurora kinase B = Aurora kinase B (Homo sapiens, UniProt Q96GD4); experiment: Inhibition of AURKB (unknown origin) in presence of ATP by enzymatic assay
Homo sapiens = species on record: Homo sapiens; experiment: Inhibition of recombinant His-tagged full-length MST1 Y101F/D109A mutant (unknown origin) expressing in Escherichia coli assessed as GST-tagged MOB1 phosphorylation level at 0.01 to 1 uM incubated for 15 min by immunoblot analysis; settings: dose 0.01-1 µM
[18] = biological target: T1, Serine/threonine-protein kinase 3 (Homo sapiens, UniProt Q13188); experiment: Inhibition of recombinant His-tagged full-length MST2 (unknown origin) expressing in Escherichia coli assessed as GST-tagged MOB1a phosphorylation level incubated for 30 mins by immunoblot analysis
T1 sequence (Q13188 whole entry): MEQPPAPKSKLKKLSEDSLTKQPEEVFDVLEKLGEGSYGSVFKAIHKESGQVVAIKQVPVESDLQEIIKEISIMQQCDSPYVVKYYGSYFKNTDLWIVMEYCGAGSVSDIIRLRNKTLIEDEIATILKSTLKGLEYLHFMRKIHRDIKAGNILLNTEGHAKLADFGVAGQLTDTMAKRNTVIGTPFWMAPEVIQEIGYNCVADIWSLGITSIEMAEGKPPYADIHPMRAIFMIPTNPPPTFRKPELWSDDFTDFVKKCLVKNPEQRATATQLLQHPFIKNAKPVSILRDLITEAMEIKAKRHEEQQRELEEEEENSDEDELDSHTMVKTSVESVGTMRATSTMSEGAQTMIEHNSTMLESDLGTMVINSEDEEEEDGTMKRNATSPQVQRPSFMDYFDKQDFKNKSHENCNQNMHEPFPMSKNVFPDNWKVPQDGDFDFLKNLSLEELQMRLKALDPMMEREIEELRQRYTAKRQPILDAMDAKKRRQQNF

[19] = Acute toxicity in mouse assessed as increase in CK19-positive cells at 1 mg/kg,ip administrated once a daily for 3 weeks by H and E staining based immunohistochemical analysis relative to control; format: organism-based, Liver; settings: in vivo, 504 h
Outline: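 Postnatal mice dosed from 10 days of age with vehicle or 1 mg/kg once per day for 21 days (3 weeks). Vehicle is 0.1% citric acid aqueous solution containing 20% Kolliphor HS 15. Liver sections stained with H&E and by IHC for CK19 and BrdU, with positive cells quantified (n = 3). Liver/body weight ratio recorded (n = 4). Values are means ± SD versus vehicle, Student's t test.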

Structure (SMILES): CN1C(=O)c2sccc2N(C)c2nc(Nc3ccc(S(N)(=O)=O)cc3)ncc21
- Activity [1]: 100%
- Activity [2]: 91%
- Activity [3]: 100%
- Activity [4]: 95%
- Activity [5]: 61%
- Activity [6]: 100%
- Activity [7]: 60%
- Activity [8]: 100%
- Activity [9]: 92%
- Activity [10]: 100%
- Activity [11]: 100%
- Activity [12]: 77%
- Activity [13]: 10%
- Activity [14]: 42%
- Activity [15]: 100%
- Activity [16]: 100%
- Activity [17]: 79%
- pIC50 (Aurora kinase B): 7.72
- inhibition (Homo sapiens): Active
- pIC50 [18]: 7.42
- Activity [19]: 15%
